The results in this text go back to ChEMBL document CHEMBL1124291, “New actinomycin D analogues as superior chemotherapeutic agents against primary and advanced colon tumors and colon xenografts in nude mice” (J Med Chem, 1988).

The species named for assay [1] is Rattus norvegicus. Briefly: DNA-cleaving ability expressed as % of closed circular pBR322 DNA cleaved at 100 uM conc 100 uM. It is filed as functional. The procedure, abridged: (§1)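 pBR322 DNA (200 μM nucleotides) in 10 mM Tris·HCl pH 7.8 and 50 mM NaCl, with 4 mM Na₂S₂O₄ and 100 μM FeCl₂. Incubated with drug for 1 h at 20 °C, kept air-saturated. Supercoiled and open-circular forms were separated by agarose gel electrophoresis, stained with ethidium bromide and quantitated by densitometry. % cleaved was calculated from the open- and closed-circular amounts.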

The species named for assay [2] is Rattus norvegicus. Briefly: DNA-cleaving ability expressed as % of closed circular pBR322 DNA cleaved […] conc 50 uM. Type of assay: functional. A digest of the protocol:
as §1

Some results are limits rather than exact numbers.

Regarding BLEOMYCIN, the Activity is greater than 85% in the assay filed under Rattus norvegicus [1] and 75% in the assay filed under Rattus norvegicus [2].
